Assay outcomes (PubChem)
Rows were chosen to be rich in hits. Some 9.8% of all compounds tested hit in one or more screens of this group.
m-calpain inh = inhibitors of pig calpain II, primary screen, biochemical, fluorogenic peptide substrate, 1536-well | purified calpain II, 30 min | inhibition, % at 16 µM | actives 0.37% (n = 220,000) | AID 1236, 2008;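 active = inhibition above about 50%, limit read from the data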
PMI activator = activators of human PMI, primary screen, biochemical, fluorescence intensity, near-Km mannose 6-phosphate | Mannose-6-phosphate isomerase (Homo sapiens), P34949 | purified human PMI, coupled resazurin fluorescence, 20 min; stronger effect = higher value; 1 = vehicle control, 0 substrate-free wells | actives 0.005% (n = 190,000) | activation factor at 20 µM | AID 1214, 2008;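 active = activation factor of 2 or more at 20 µM, relative to plate controls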
Target sequence (P34949 whole entry, looked up): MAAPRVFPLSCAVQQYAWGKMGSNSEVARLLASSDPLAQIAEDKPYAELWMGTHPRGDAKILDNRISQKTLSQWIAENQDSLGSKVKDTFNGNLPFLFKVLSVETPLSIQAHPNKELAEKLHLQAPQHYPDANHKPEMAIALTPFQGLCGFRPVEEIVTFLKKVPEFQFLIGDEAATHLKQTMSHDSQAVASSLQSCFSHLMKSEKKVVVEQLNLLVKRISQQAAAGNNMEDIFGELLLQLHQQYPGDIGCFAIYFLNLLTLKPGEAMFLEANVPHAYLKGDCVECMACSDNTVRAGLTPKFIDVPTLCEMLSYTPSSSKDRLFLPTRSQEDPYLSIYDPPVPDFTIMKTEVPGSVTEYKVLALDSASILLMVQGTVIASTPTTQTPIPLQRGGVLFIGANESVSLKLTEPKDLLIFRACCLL
L major viab = Leishmania major promastigote growth inhibition, primary screen. Leishmania major promastigotes, resazurin fluorescence viability. inhibition, % at 10 µM. actives 9% (n = 200,000). AID 1063, 2008; in the data active = inhibition above about 50%;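 note: promastigotes grown with compound for 44 hours at 28 °C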
WT yeast gro inh = growth inhibition of WT strain, primary screen, mitochondrial fusion inhibitor project, WT and mutant strains, chemical genetic. AID 1362, 2008. inhibition, % at 10 µM. actives 2.1% (n = 190,000). mitochondrial fusion phenotypic screen; in the data active = inhibition above about 58%; tested in S. cerevisiae
Rad51 HR inh = human RAD51 strand exchange inhibitors, primary screen, biochemical, fluorescence. actives 0.085% (n = 200,000). hRad51 DNA strand exchange, fluorescence dequenching. AID 1385, 2008. inhibition, % at 10 µM. DNA repair protein RAD51 homolog 1 (Homo sapiens), Q06609;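 active = inhibition above 40% at the single screening dose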;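 note: 0% = DMSO control wells and 100% = blanks with heterologous ssDNA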
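Read-out basis: percent inhibition relative to plate controls and blanks / Assay system: human Rad51 nucleoprotein filaments preassembled on unlabelled ssDNA / Timing: filaments 15 min 37 °C, then compound 30 min / Control set: per-plate controls and blanks / Technique: fluorescence dequenching at 485/520 nm / Compound: 10 µM final, single point / Also added: Fluorescein- and BHQ1-tagged 47-mer duplex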
PMI act hi M6P = human PMI activators, high substrate, primary screen, biochemical, fluorescence intensity, near-saturating mannose 6-phosphate; Mannose-6-phosphate isomerase (Homo sapiens), P34949; activation factor at 20 µM; coupled PMI enzyme assay, resazurin fluorescence, 20 min; stronger effect = higher value; 1 = untreated enzyme, 0 = substrate-free blank; actives 0.34% (n = 190,000);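 active = activation factor of 2 or more at 20 µM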
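Material: human phosphomannose isomerase with PGI, G6PDH, diaphorase coupling enzymes. Quantity: 15 ng/mL PMI. Medium: HEPES pH 7.4 buffer with MgCl2 and Tween-20. Reagent: Near-saturating mannose-6-phosphate, 1.0 mM. Compound: 20 µM single dose. Times: enzyme reaction with compound 20 min at room temperature. Detection: resorufin fluorescence at Ex 544/Em 590 nm.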
The depositor's hits bear a star; i = inactive; / = not tested or not shown.

SMILES	m-calpain inh	PMI activator	L major viab	WT yeast gro inh	Rad51 HR inh	PMI act hi M6P
C=CCn1nc([N+](=O)[O-])nc1Sc1cccc2cccnc12	-4	1	58*	-24	-12	0.9
CC1CCN(S(=O)(=O)c2ccc(NC(=O)CN3CCOCC3)cc2)CC1	-19	0.9	-2	-6	0	1
Cc1nc(-c2cccc(NS(=O)(=O)c3cccc4ccccc34)c2)cs1	2	0.9	6	62*	-9	1
CC(C)c1cccc(C(C)C)c1NC(=S)Nc1cccc(Cl)c1	7	/	/	/	0	/
COc1cc(OC)nc(NC(=S)NC(=O)c2ccccc2)n1	-20	0.9	-6	3	/	1
S=C(NCc1ccccc1)NC1CCCCC1	-14	0.9	0	25	5	0.9
Cc1cc(C)cc(NC(=S)NC2CC3CCCC(C2)N3C2CCCC2)c1 (centres undefined)	0	0.9	53*	6	5	1
COc1ccccc1N1CCN(CC(O)c2ccc3cc[nH]c3c2)CC1 (centres undefined)	-11	0.8	89*	11	2	0.8
CC(=O)Nc1ccc(Oc2sc(C(=O)c3ccccc3)c(N)c2C#N)cc1	16	0.9	98*	-8	-5	1
CCN(c1ccccc1)P(=O)(Nc1ccccc1)Nc1ccccc1	14	/	/	/	16	/
CCCC(=O)NC(C)c1nc(-c2ccc(C)cc2)no1 (centres undefined)	/	/	/	/	-9	/
N#Cc1c(-c2cccnc2)c2c([nH]c1=S)CCCC2	30	1.3	-5	91*	-10	1.4
COc1ccc(CNC(=O)c2ccc(C(C)(C)C)cc2)cc1	7	0.8	-3	4	-5	0.9
CC1CN(CCCCOc2cccc(Oc3ccccc3)c2)CC(C)O1 (centres undefined)	-25	0.8	-4	47	23	0.9
CN(Cc1ccon1)Cc1cn(C)nc1-c1cccc(Cl)c1	15	1.1	3	14	-9	1.1
O=C(Nc1ccc2oc(-c3ccccc3F)nc2c1)c1ncn[nH]1	-252	0.9	100*	-29	/	0.9
Cc1cc(C(=O)CN2C(=O)NC3(CCCCC3)C2=O)c(C)n1-c1ccc2c(c1)OCO2	-20	0.9	-2	-17	5	1
NNC(=O)c1ccc(CN2CCCCC2)o1	1	1	4	18	-21	0.9
Fc1cc(F)cc(NC(=S)NCCCN2CCOCC2)c1	0	1	54*	-7	6	1
O=C(/C=C/c1ccco1)NC(=S)NNC(=O)c1ccco1	18	1.3	94*	2	7	1.4
O=C(CCn1cnnn1)Nc1ccccc1	-9	1	-7	5	/	1
O=C(CCl)NC1(C(F)(F)F)C(=O)Nc2c1c(=O)[nH]c(=O)n2-c1ccccc1 (centres undefined)	-21	/	/	/	2	/
CC1CCN(S(=O)(=O)c2ccc(NC(=O)N3c4ccccc4Sc4ccccc43)cc2)CC1	-13	0.8	61*	10	1	0.8
O=C1CCC2(CC1)NC(=O)N(c1ccccc1)N2	-19	1.7	10	3	2	2.6*
Cc1nnc(NC(=O)CSc2ccc([N+](=O)[O-])cn2)s1	-12	1.2	-3	2	/	1.1
SMILES	m-calpain inh	PMI activator	L major viab	WT yeast gro inh	Rad51 HR inh	PMI act hi M6P
N#CCC1c2ccccc2CCN1C(=O)Nc1cccc(Cl)c1 (centres undefined)	-12	0.8	63*	13	-5	0.8
Cn1c(-c2cc(Cl)ccc2O)nc2c1c(=O)[nH]c(=O)n2Cc1ccccc1	i	1	54*	8	-6	0.9
COc1ccc(NC(=O)Cn2cnc3c(nnn3-c3ccc(C)cc3)c2=O)cc1	-3	1.1	-8	7	26	1
COC(=O)/C(=C/c1ccco1)NC(=O)c1ccccc1	-1	1.1	2	-6	7	1.1
CCN1CCCC1CNC(=O)c1c(O)c2c([nH]c1=O)CCCC2 (centres undefined)	8	1	52*	0	-1	1
NC1=NN=C(N2N=C(c3ccc(Br)cc3)CC2(O)C(F)(F)F)n2ncnc2C1 (centres undefined)	-263	0.8	-1	3	-5	0.9
Cc1cc(C)n(Cc2ccc(Cl)cc2Cl)c(=O)c1S(=O)(=O)c1ccccc1	20	0.9	-1	31	-1	0.9
CCOc1ccc(CN(CCC#N)C(=S)NC(=O)c2ccccc2)cc1	-2	0.9	20	44	-5	0.8
Cc1cccc2cc(CN(Cc3ccccc3)C(=S)NCCCN(C)C)c(=O)[nH]c12	-18	0.9	78*	3	2	0.9
COc1ccc(OC)c(C(C(=O)NCc2ccco2)N(C(=O)Cn2nnc3ccccc32)C2CC2)c1 (centres undefined)	26	1	8	15	-13	1
COc1ccc(C2C(C(=O)OC3CCCCC3)=C(C)Nc3nnnn32)c(OC)c1OC (centres undefined)	2	0.9	91*	8	/	0.9
CN(C)CCCN(C(=O)/C=C/c1cccs1)c1nc2ccc(F)cc2s1	-31	0.9	17	86*	0	0.9
Cc1cccc(C(=O)N2CCc3cc(-c4nc(NC(=O)Cn5nnc6ccccc6c5=O)sc4C)ccc32)c1	-93	1	8	-17	-2	0.9
CCN(CC)CCCNC(=S)N(Cc1cccnc1)Cc1cc2cc(C)ccc2[nH]c1=O	16	/	/	/	-19	/
CC1CCN(c2nc(Cl)nc(Nc3ccc([N+](=O)[O-])cc3)n2)CC1	-44	0.9	23	78*	/	0.9
COc1ccc(/C=C2\SC(=NCc3ccccc3)N(Cc3ccccc3)C2=O)cc1OC	-31	0.8	2	-6	-2	0.8
CS(=O)(=O)NCCNc1ncc(C(F)(F)F)cc1Cl	14	1	-7	1	6	1
O=c1[nH]c2ccccc2c2nc(-c3cccc(S(=O)(=O)N4CCCC4)c3)nn12	-57	/	/	/	12	/
Clc1nc(-c2cccnc2)nc2scc(-c3ccccc3)c12	-14	1	22	77*	-7	1
O=C1Oc2ccccc2C(=O)/C1=C\N1CCN(c2ccccc2)CC1	-3	1.1	1	-6	-2	1
